Experiments:
[1] = target: Angiotensin-converting enzyme (Homo sapiens, UniProt P12821); test: Inhibition of human recombinant ACE by fluorimetry
Neprilysin = target: T1, Neprilysin (Sus scrofa, UniProt P19621); test: Inhibition of pig kidney NEP by fluorimetry
T1 sequence (P19621 whole entry): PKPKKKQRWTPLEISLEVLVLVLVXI
In short: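 Fluorescence was read at λex 340 nm and λem 530 nm. IC50 was derived from inhibition curves, and the assay was validated with a reference inhibitor IC50.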

[2] = target: T2, Endothelin-converting enzyme 1 (Homo sapiens, UniProt P42892); test: Inhibition of human recombinant ECE1 by fluorimetry
T2 sequence (P42892 whole entry): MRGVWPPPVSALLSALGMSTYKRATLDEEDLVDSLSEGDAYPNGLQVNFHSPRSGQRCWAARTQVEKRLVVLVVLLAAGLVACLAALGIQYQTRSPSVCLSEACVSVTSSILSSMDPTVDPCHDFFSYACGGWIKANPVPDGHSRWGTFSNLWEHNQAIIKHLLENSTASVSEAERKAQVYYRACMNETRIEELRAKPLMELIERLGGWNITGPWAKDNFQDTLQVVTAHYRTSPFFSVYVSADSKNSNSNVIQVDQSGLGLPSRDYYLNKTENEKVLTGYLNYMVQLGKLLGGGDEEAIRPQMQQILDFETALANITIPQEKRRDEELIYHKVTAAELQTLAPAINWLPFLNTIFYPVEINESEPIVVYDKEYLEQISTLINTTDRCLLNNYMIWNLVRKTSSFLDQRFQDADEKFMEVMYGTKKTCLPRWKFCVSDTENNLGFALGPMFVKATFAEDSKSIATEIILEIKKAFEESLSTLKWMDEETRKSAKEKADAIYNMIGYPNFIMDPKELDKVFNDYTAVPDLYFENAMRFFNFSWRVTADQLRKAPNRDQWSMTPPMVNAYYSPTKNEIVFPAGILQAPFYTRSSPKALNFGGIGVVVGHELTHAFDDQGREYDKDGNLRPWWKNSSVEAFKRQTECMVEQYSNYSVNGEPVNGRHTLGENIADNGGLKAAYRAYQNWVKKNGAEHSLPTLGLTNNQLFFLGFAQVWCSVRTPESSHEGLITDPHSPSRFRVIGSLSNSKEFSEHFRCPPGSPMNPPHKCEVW

Sequence of Angiotensin-converting enzyme (P12821 whole entry): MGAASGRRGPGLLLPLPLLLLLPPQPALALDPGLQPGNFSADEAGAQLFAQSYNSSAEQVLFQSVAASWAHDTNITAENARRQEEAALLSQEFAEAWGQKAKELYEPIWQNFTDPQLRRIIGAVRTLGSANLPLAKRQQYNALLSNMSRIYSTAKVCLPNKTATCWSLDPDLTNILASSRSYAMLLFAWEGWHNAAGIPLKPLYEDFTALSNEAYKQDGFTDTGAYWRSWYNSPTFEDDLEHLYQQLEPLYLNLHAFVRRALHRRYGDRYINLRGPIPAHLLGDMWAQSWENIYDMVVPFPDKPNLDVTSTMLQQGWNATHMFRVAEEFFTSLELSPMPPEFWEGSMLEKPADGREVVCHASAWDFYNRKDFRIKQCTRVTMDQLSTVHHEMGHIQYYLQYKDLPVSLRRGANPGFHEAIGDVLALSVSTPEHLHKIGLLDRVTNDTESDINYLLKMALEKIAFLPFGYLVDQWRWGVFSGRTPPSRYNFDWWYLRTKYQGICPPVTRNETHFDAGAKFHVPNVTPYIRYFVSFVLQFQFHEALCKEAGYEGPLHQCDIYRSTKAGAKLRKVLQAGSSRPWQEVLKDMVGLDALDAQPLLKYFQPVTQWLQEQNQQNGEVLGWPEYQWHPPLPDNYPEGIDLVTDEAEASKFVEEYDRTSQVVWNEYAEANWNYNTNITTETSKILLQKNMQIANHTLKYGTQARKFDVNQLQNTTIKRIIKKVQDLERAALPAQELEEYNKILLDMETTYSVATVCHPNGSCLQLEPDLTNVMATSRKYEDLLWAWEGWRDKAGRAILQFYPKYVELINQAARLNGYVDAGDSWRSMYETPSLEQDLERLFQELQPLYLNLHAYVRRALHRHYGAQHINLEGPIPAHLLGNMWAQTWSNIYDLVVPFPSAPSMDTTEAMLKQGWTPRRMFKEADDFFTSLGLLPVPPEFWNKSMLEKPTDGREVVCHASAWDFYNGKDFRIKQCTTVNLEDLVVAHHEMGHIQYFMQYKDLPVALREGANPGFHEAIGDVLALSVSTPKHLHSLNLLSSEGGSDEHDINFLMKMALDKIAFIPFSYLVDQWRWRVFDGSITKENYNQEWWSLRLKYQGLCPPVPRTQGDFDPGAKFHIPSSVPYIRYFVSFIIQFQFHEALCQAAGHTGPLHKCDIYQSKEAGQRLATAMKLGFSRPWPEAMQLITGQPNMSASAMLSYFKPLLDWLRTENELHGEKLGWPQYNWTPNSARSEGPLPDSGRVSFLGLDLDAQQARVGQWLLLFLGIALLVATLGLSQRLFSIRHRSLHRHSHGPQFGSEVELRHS

| IC50 [1] [nM] | IC50 (Neprilysin) [nM] | IC50 [2] [nM] | Structure (SMILES) |
| --- | --- | --- | --- |
| 400 | 580 | > 10000 | O=C(CC(S)C(F)(F)F)NC(Cc1c[nH]c2ccccc12)C(=O)O (stereo not drawn) |
| 160 | 80 | > 10000 | O=C(CC(S)C(F)(F)F)NC(Cc1ccc(O)cc1)C(=O)O (stereo not drawn) |
|  | 50 |  | CC(C)CC(S)CC(=O)NC(Cc1ccccc1)C(=O)NC(Cc1ccc(O)cc1)C(=O)O (stereo not drawn) |
| 280 | 430 | > 10000 | O=C(CC(S)C(F)(F)F)NC(Cc1ccccc1)C(=O)NC(Cc1ccc(O)cc1)C(=O)O (stereo not drawn) |
| 1010 | 1150 | 2420 | O=C(CC(S)C(F)(F)C(F)(F)F)NC(Cc1ccccc1)C(=O)O (stereo not drawn) |

Continued, molecule first:

| Structure (SMILES) | IC50 [1] [nM] | IC50 (Neprilysin) [nM] | IC50 [2] [nM] |
| --- | --- | --- | --- |
| O=C(CC(S)C(F)(F)F)NC(Cc1ccccc1)C(=O)O (stereo not drawn) | 830 | 300 | > 10000 |
| CC(C)CC(S)CC(=O)NC(Cc1ccccc1)C(=O)O (stereo not drawn) | > 10000 | 41 | > 10000 |
| O=C(O)CNC(=O)C(CS)Cc1ccccc1 (stereo not drawn) [THIORPHAN] |  | 6.2 |  |
| O=C(CC(S)C(F)(F)F)NC(Cc1ccc(F)cc1)C(=O)O (stereo not drawn) | 300 | 230 | > 10000 |

Source: ChEMBL document CHEMBL1154033, “Synthesis and enzymatic evaluation of novel partially fluorinated thiol dual ACE/NEP inhibitors” (Bioorg Med Chem Lett, 2009)
